Experimental data from ChEMBL document CHEMBL4190362, “Synthesis, biological evaluation and quantitative structure-active relationships of 1,3-thiazolidin-4-one derivatives. A promising chemical scaffold endowed with high antifungal potency and low cytotoxicity” (Eur J Med Chem, 2017).

Key:
Type in all cases: functional
[1] = system: Candida tropicalis; assay: Antifungal activity against Candida tropicalis clinical isolates assessed as inhibition of microbial growth incubated for 24 hrs by broth microdilution method
How it was run: (§1)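 Twenty-two clinical Candida isolates (8 C. albicans, 4 C. glabrata, 3 C. tropicalis, 3 C. krusei, 2 C. parapsilosis, 2 C. sake) were identified by colony morphology and biochemistry and subcultured at 35 °C for purity. Compounds were dissolved in DMSO and tested by broth microdilution in Sabouraud dextrose broth per NCCLS/CLSI/EUCAST guidance. Values are geometric mean MIC per species (µg/mL).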

[2] = system: Staphylococcus aureus; assay: Antibacterial activity against Staphylococcus aureus assessed as inhibition of microbial growth incubated for 18 to 22 hrs by broth microdilution method
How it was run: (§2)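 Broth microdilution in Mueller-Hinton II broth following NCCLS recommendations; compounds dissolved in DMSO.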

[3] = system: Escherichia coli; assay: Antibacterial activity against Escherichia coli assessed as inhibition of microbial growth incubated for 18 to 22 hrs by broth microdilution method; how it was run: as §2
[4] = system: Enterococcus faecalis; assay: Antibacterial activity against Streptococcus faecalis assessed as inhibition of microbial growth incubated for 18 to 22 hrs by broth microdilution method; how it was run: as §2
[5] = system: Enterobacter; assay: Antibacterial activity against Enterobacter spp. assessed as inhibition of microbial growth incubated for 18 to 22 hrs by broth microdilution method; how it was run: as §2
[6] = system: Pichia kudriavzevii; assay: Antifungal activity against Candida krusei clinical isolates assessed as inhibition of microbial growth incubated for 24 hrs by broth microdilution method; how it was run: as §1
[7] = system: [Candida] sake; assay: Antifungal activity against Candida sake clinical isolates assessed as inhibition of microbial growth incubated for 24 hrs by broth microdilution method; conditions: Fermentozyma sake; how it was run: as §1
[8] = system: Staphylococcus warneri; assay: Antibacterial activity against Staphylococcus warneri assessed as inhibition of microbial growth incubated for 18 to 22 hrs by broth microdilution method; how it was run: as §2
[9] = system: Klebsiella oxytoca; assay: Antibacterial activity against Klebsiella oxytoca assessed as inhibition of microbial growth incubated for 18 to 22 hrs by broth microdilution method; how it was run: as §2
[10] = system: Candida parapsilosis; assay: Antifungal activity against Candida parapsilosis clinical isolates assessed as inhibition of microbial growth incubated for 24 hrs by broth microdilution method; conditions: Lodderomyces parapsilosis; how it was run: as §1
[11] = system: Proteus mirabilis; assay: Antibacterial activity against Proteus mirabilis assessed as inhibition of microbial growth incubated for 18 to 22 hrs by broth microdilution method; how it was run: as §2
[12] = system: Candida albicans; assay: Antifungal activity against Candida albicans clinical isolates assessed as inhibition of microbial growth incubated for 24 hrs by broth microdilution method; how it was run: as §1
[13] = system: Nakaseomyces glabratus; assay: Antifungal activity against Candida glabrata clinical isolates assessed as inhibition of microbial growth incubated for 24 hrs by broth microdilution method; how it was run: as §1

SMILES	MIC [1] [µg/mL]	MIC [2] [µg/mL]	MIC [3] [µg/mL]	MIC [4] [µg/mL]	MIC [5] [µg/mL]	MIC [6] [µg/mL]	MIC [7] [µg/mL]	MIC [8] [µg/mL]	MIC [9] [µg/mL]	MIC [10] [µg/mL]	MIC [11] [µg/mL]	MIC [12] [µg/mL]	MIC [13] [µg/mL]
C=CCC/C(C)=N\N=C1\SCC(=O)N1Cc1ccccc1	8	≥ 256	≥ 256	≥ 256	≥ 256	8	8	≥ 256	≥ 256	8	≥ 256	8	2
CC1=C(/C=N\N=C2\SCC(=O)N2Cc2ccccc2)C(C)(C)CC=C1	2	≥ 256	≥ 256	≥ 256	≥ 256	4	2	≥ 256	≥ 256	4	≥ 256	4	4
C/C(=N/N=C1/SCC(=O)N1Cc1ccccc1)c1ccc2ccc3ccccc3c2c1	2	≥ 256	≥ 256	≥ 256	≥ 256	4	8	≥ 256	≥ 256	2	≥ 256	2	2
CC(C)=N/N=C1/SCC(=O)N1Cc1ccccc1	256	≥ 256	≥ 256	≥ 256	≥ 256	256	256	≥ 256	≥ 256	256	≥ 256	256	256
C/C(=N/N=C1\NC(=O)CS1)c1ccc(/C(C)=N\N=C2/NC(=O)CS2)cc1	2	≥ 256	≥ 256	≥ 256	≥ 256	2	2	≥ 256	≥ 256	2	≥ 256	2	2
CCCC/C(CC)=N\N=C1\SCC(=O)N1Cc1ccccc1	16	≥ 256	≥ 256	≥ 256	≥ 256	4	4	≥ 256	≥ 256	8	≥ 256	128	32
O=C1CS/C(=N/N=C2CCCC2)N1Cc1ccccc1	16	≥ 256	≥ 256	≥ 256	≥ 256	16	16	≥ 256	≥ 256	16	≥ 256	8	8
CC1CC/C(=N/N=C2/SCC(=O)N2Cc2ccccc2)C1 (stereo not given)	256	≥ 256	≥ 256	≥ 256	≥ 256	256	256	≥ 256	≥ 256	256	≥ 256	256	256
C/C(=N/N=C1/SCC(=O)N1Cc1ccccc1)c1ccsc1	128	≥ 256	≥ 256	≥ 256	≥ 256	128	128	≥ 256	≥ 256	128	≥ 256	256	4
CC/C(C)=N\N=C1\SCC(=O)N1Cc1ccccc1	8	≥ 256	≥ 256	≥ 256	≥ 256	16	32	≥ 256	≥ 256	8	≥ 256	8	16
O=C1CS/C(=N/N=C\c2c[nH]c3ccccc23)N1Cc1ccccc1	256	≥ 256	≥ 256	≥ 256	≥ 256	2	16	≥ 256	≥ 256	16	≥ 256	256	16
C/C(=N/N=C1/SCC(=O)N1Cc1ccccc1)c1cccc([N+](=O)[O-])c1	8	≥ 256	≥ 256	≥ 256	≥ 256	4	8	≥ 256	≥ 256	16	≥ 256	4	2
C/C(=N/N=C1/SCC(=O)N1Cc1ccccc1)c1ccco1	256	≥ 256	≥ 256	≥ 256	≥ 256	256	256	≥ 256	≥ 256	256	≥ 256	256	256
C/C(=N/N=C1/SCC(=O)N1Cc1ccccc1)c1ccc(Cl)s1	256	≥ 256	≥ 256	≥ 256	≥ 256	128	128	≥ 256	≥ 256	128	≥ 256	256	8
O=C1CS/C(=N/N=C\c2ccccc2)N1Cc1ccccc1	16	≥ 256	≥ 256	≥ 256	≥ 256	16	16	≥ 256	≥ 256	4	≥ 256	4	4
Clc1ccc(C(Cn2ccnc2)OCc2ccsc2Cl)c(Cl)c1 (stereo not given) [TIOCONAZOLE]	8					8	4			8		8	4
OC(Cn1cncn1)(Cn1cncn1)c1ccc(F)cc1F [FLUCONAZOLE]	2					2	2			2		2	2
C[C@@H]1[C@H](O)[C@@H](C)/C=C/C=C/C=C/C=C/C=C/C=C/C=C/[C@H](O[C@@H]2O[C@H](C)[C@@H](O)[C@H](N)[C@@H]2O)C[C@@H]2O[C@](O)(C[C@@H](O)C[C@@H](O)[C@H](O)CC[C@@H](O)C[C@@H](O)CC(=O)O[C@H]1C)C[C@H](O)[C@H]2C(=O)O [AMPHOTERICIN B]	2					4	2			2		4	4
Clc1ccc(COC(Cn2ccnc2)c2ccc(Cl)cc2Cl)c(Cl)c1 (stereo not given) [MICONAZOLE]	2					4	2			4		2	4
CC(=O)N1CCN(c2ccc(OCC3COC(Cn4ccnc4)(c4ccc(Cl)cc4Cl)O3)cc2)CC1 (stereo not given) [KETOCONAZOLE]	2					4	4			2		2	2
